What was measured:
[1] = system: HaCaT; assay: Antiproliferative activity against HaCaT cells; type: functional, cell-based; details: Homo sapiens
In short: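 HaCaT human keratinocytes were kept in DMEM with 10% FCS, penicillin and streptomycin at 37 °C under 8% CO2. After 48 h the cells were detached with trypsin/EDTA and counted by phase-contrast microscopy.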

[2] = system: Liposome; assay: Inhibition of 2,2'-azobis(2-aminopropane)hydrochloride (AAPH) induced lipid peroxidation in bovine brain phospholipid liposomes; type: functional, subcellular, Bos taurus
[3] = biological target: T1, Polyunsaturated fatty acid 5-lipoxygenase (Homo sapiens, UniProt P09917); assay: Inhibitory concentration against arachidonic acid 5-lipoxygenation; type: functional
T1 sequence (P09917 whole entry): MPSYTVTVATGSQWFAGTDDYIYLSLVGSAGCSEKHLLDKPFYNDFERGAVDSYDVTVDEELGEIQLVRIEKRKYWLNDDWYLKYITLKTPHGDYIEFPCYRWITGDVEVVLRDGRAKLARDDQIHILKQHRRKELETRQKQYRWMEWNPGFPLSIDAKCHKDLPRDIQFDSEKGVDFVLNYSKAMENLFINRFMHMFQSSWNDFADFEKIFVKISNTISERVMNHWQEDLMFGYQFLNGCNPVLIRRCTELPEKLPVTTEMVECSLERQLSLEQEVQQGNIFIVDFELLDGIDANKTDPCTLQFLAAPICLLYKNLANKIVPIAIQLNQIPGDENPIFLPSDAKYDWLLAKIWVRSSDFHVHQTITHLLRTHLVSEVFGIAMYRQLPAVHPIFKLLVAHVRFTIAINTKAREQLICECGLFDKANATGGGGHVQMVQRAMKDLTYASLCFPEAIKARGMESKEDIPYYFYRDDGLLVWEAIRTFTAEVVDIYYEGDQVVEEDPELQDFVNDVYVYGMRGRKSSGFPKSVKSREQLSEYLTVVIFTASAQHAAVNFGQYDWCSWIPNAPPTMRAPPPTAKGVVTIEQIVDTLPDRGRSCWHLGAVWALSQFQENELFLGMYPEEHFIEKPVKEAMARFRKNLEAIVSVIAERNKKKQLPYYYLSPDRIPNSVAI
In short: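 Bovine PMNL (10^7 cells/mL) were stimulated with Ca-ionophore. Compound was preincubated for 15 min at 37 °C.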

[4] = Reducing activity against 2,2-diphenyl-1-picrylhydrazyl (DPPH) with equimolar compound; type: functional
In short: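 Test compound and DPPH, each 10⁻⁴ M in acetone/PBS (1-1 v/v), mixed 1 mL + 1 mL. DPPH reduction followed spectrophotometrically at 516 nm. Reciprocal DPPH concentration plotted against time gave straight lines, and second-order rate constants (M⁻¹ s⁻¹) were taken from the slopes. Values are means, N = 3-6. Highly reactive compounds gave approximate values only.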

IC50 [2]: 79 µM
IC50 [3]: 7 µM
Compound: O=C1c2c(O)cccc2Cc2cccc(O)c21 [ANTHRALIN]
IC50 [1]: 0.2 µM
kDPPH [4]: 24.2 M⁻¹ s⁻¹
